The values that follow come from ChEMBL document CHEMBL4513216, “Probing the Open Global Health Chemical Diversity Library for Multistage-Active Starting Points for Next-Generation Antimalarials” (ACS Infect Dis, 2020).

The series can be described thus: Toxicity liver stage against HepG2, at 10uM. Further details: test concentration 10 uM, cell line HepG2-A16-CD81EGFP. It counts as cell-based. The settings on record: human, HepG2-A16-CD81EGFP cells; read-out: INHIBITION
The procedure, abridged: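 Uninfected HepG2-A16-CD81EGFP cells, 3 × 10^3 per well, 1536-well, plated on prespotted compound at 10 μM final, parasite-free screening media added to match infected plates; puromycin 10 μM positive, DMSO 0.5% negative; run in parallel with 48 h PbLuc assay at 37 °C, 5% CO2; viability by CellTiter-Glo luminescence, normalized to controls.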
For the compound `Cc1ccc(CNC2(Cc3cc(-c4ccc(F)cc4)on3)COC2)o1`, the cytotoxicity at 10 µM stood at 8.13%. For the compound `Cc1cccc2c1nc1n2[C@@H](CNC(=O)NC(C)C)COC1`, the cytotoxicity at 10 µM stood at 0.0962%. With `CC(C)CCc1n[nH]c(C(=O)O)c1Br`, the cytotoxicity at 10 µM was -3.09%. `CN1CCN(C(=O)c2cc3sccc3n2Cc2ccccc2)CC1`: the cytotoxicity at 10 µM stood at 4.38%. For `c1cnc(N2CCCC(Cc3nccs3)C2)nc1` (stereo not drawn), the cytotoxicity at 10 µM is 0.45%. With `CCCS(=O)(=O)N1CCN(C(C)(C)CO)CC1`, the cytotoxicity at 10 µM is -0.45%. For `O=C(c1ccc(CN2CCCC2)cc1)N1CCCC(n2cccn2)C1` (stereo not drawn), the cytotoxicity at 10 µM was -1.88%. Consider `O=C(c1ccc(O)nc1)N1CCc2ccc(O)cc2C1`, for which the cytotoxicity at 10 µM is -8.77%. As for `CN(CCc1ccncc1)Cc1nccn1Cc1ccccc1`, the cytotoxicity at 10 µM came out at 15.1%.

In the case of `COCCC(C)NC(=O)Nc1ccc(N2CCOC2=O)c(OC)c1` (stereo not drawn), the cytotoxicity at 10 µM was found to be 6.48%. Take `COc1ccc(CN(C)Cc2cccc(C#N)c2)c(OC)c1`: the cytotoxicity at 10 µM is -4.48%. On to `CS(=O)(=O)NCCNC(=O)c1cnc(-c2ccccc2)nc1`, for which the cytotoxicity at 10 µM was 5.3%. As for `COc1ccc(Oc2ccc(CNC(=O)C(C)n3cncn3)cn2)cc1` (stereo not drawn), the cytotoxicity at 10 µM came to 5.42%. Then `CCCN1CCN(C(=O)c2cccnc2-n2cncn2)CC1`, with 5.28%; and `Cc1nnc(C(C)NCC2(c3ccc(Cl)cc3)CCOCC2)o1` (stereo not drawn), with -1.47%.

Take `Cn1cc(CC2CCN(C(=O)NCc3csc(C4CC4)n3)C2)cn1` (stereo not drawn): the cytotoxicity at 10 µM is 5.22%. As for `NC(=O)C1CCN(C(=O)Cc2ccc(Cl)c(Cl)c2)CC1`, the cytotoxicity at 10 µM was determined as 5.82%. For the compound `Cc1ccsc1C(=O)NC(C)c1ccc2c(c1)CCC(=O)N2` (stereo not drawn), the cytotoxicity at 10 µM is -12.4%. For the compound `Cc1cnc(CCNC(Cc2ccncc2)C(F)(F)F)s1` (stereo not drawn), the cytotoxicity at 10 µM amounted to 24.4%. `O=C1NCCCCC1NCc1csc(-c2ccsc2)n1` (stereo not drawn): the cytotoxicity at 10 µM was determined as 3.27%. Turning to `CCC(SC)C(=O)N1CCC(n2cccn2)CC1` (stereo not drawn), the cytotoxicity at 10 µM is -45.8%. In the case of `O=C(Nc1cc2c(cc1Br)OCCO2)NC1CCS(=O)(=O)C1` (stereo not drawn), the cytotoxicity at 10 µM was -9.82%. As to `CN1C(=O)CC(N(C)Cc2nc3ccccc3c(=O)[nH]2)C1=O` (stereo not drawn), the cytotoxicity at 10 µM came out at 7.61%. In the case of `Cc1cc(NCc2ccc(CS(N)(=O)=O)cc2)nc(C)n1`, the cytotoxicity at 10 µM was -7.2%.

Turning to `NC(=O)c1cc(C2CCCN(Cc3ccc4c(c3)OCCO4)C2)n[nH]1` (stereo not drawn), the cytotoxicity at 10 µM was -7%. For the compound `COc1ccnc(NC2CCN(CC(=O)N3CCCC3)CC2)n1`, the cytotoxicity at 10 µM is -7.88%. For `CS(=O)(=O)NCCC(=O)N1CCN(S(=O)(=O)c2ccc(Br)cc2)CC1`, the cytotoxicity at 10 µM is -29.6%. On to `CNS(=O)(=O)c1cccc(C(C)NCc2ccccc2)c1` (stereo not drawn), for which the cytotoxicity at 10 µM is -2.29%. As for `Cn1c(C(=O)N2CCC(C(=O)N3CCCC3)CC2)c(Cl)c2ccccc21`, the cytotoxicity at 10 µM is 3.12%. Take `CC(=O)c1ccccc1C(=O)NCC1(CO)CC1`: the cytotoxicity at 10 µM was -18.9%. Turning to `Cn1cc(CN2CCOCC3(CCN(C4CCOCC4)C3)C2)cn1` (stereo not drawn), the cytotoxicity at 10 µM was -3.92%. For the compound `COCC1CC2(CCN(Cc3cccnc3)CC2)CN1C(C)C` (stereo not drawn), the cytotoxicity at 10 µM was -4.21%.

For `COCCN1C[C@@H]2[C@@H](OC)CCN(C(=O)c3cccc(OC)c3)[C@@H]2C1`, the cytotoxicity at 10 µM was -1.01%. Then `Cc1ccc(NC2(C(=O)NCc3c(C)n[nH]c3C)CCCC2)cc1`, with 3.73%; and `COc1cc2c(cc1C(=O)N1CCCCC1c1ccccn1)CCC2` (stereo not drawn), with -2.8%; and `CCOCCn1nc(C)cc1C(=O)N1CC(C)(C)[C@@](C)(O)C1`, with 0.301%. As for `CN(C)c1ccc(C(=O)N2CCCN(C3CCCCC3)CC2)cn1`, the cytotoxicity at 10 µM was -6.46%. For `O=C(O)[C@@H]1CN(C(=O)CCC(F)(F)F)C[C@H]1c1ccncc1`, the cytotoxicity at 10 µM is 0.108%.

As to `O=C(c1cnn[nH]1)N1CCCC1c1nc2cc(F)ccc2[nH]1` (stereo not drawn), the cytotoxicity at 10 µM worked out at 2.68%.

`CC(O)Cc1cn(CC2CCN(c3nccc4occc34)CC2)nn1` (stereo not drawn): the cytotoxicity at 10 µM is -6.64%. Turning to `CCOCC(=O)N1CCC(c2nccn2C)CC1`, the cytotoxicity at 10 µM was -53.4%. As to `Cc1cc(C)cc(CN2CCN(Cc3cc(C#N)n(C)c3)CC2=O)c1`, the cytotoxicity at 10 µM was determined as 6.24%. Take `CN(C)c1nc(NCCc2ccccn2)ncc1F`: the cytotoxicity at 10 µM was -4.84%.

Turning to `COc1ccc(C(=O)NCc2ccon2)cc1F`, the cytotoxicity at 10 µM came to 0.824%. For the compound `CCCN1CCCC2(CCN(c3nccc(OC)n3)C2)C1=O` (stereo not drawn), the cytotoxicity at 10 µM was -4.74%. Turning to `COc1ccc(C(=O)N2CCC(Oc3ccccc3C)(C(=O)O)CC2)o1`, the cytotoxicity at 10 µM was 13.2%. As to `O=C(O)C(c1cccc2c1OCC2)N1CCC(N2CCSCC2)CC1` (stereo not drawn), the cytotoxicity at 10 µM was 6.14%.

As for `Cc1ccnc(NCCNC(=O)c2ccccc2NCC(=O)O)c1`, the cytotoxicity at 10 µM was -12.7%.

For the compound `CCc1cnc(C)nc1NCCN1CCCCCC1`, the cytotoxicity at 10 µM is -10.8%.

`CC(C)NC(=O)c1nnn(-c2cccc(C(F)(F)F)c2)c1N`: the cytotoxicity at 10 µM was -11.5%. Then `COc1cccc(S(=O)(=O)N2CCC(O)(CN(C)C)C2)c1` (stereo not drawn), with 3.85%; and `O=C(c1cccn1Cc1cccs1)N1CCC(C(=O)N2CCCC2)CC1`, with -1.23%; and `Cc1ccc(C(CNC(=O)NCc2ccccn2)N2CCOCC2)o1` (stereo not drawn), with -14.9%. Then `CCc1ocnc1C(=O)N1CCCC1c1noc(C(C)C)n1` (stereo not drawn), with -8.69%; and `CN(C)c1ncccc1CNS(=O)(=O)c1c(F)cccc1F`, with -9.91%. For `COC(=O)c1cccn1C1CCN(Cc2cccnc2)CC1`, the cytotoxicity at 10 µM is -25.6%.

Consider `Cc1cn2nc(N3CCCCC3Cn3cccn3)sc2n1` (stereo not drawn), for which the cytotoxicity at 10 µM is -1.14%. Turning to `O=C(c1ccc(NC2CC2)nc1)N1CCC(Nc2cccnn2)CC1`, the cytotoxicity at 10 µM is -12.6%.

As for `CC(C)c1nc2c(n1C)CCN(CC(=O)Nc1ccncc1)C2`, the cytotoxicity at 10 µM was 0.698%.

Take `CCN(Cc1ccc(OC)c(F)c1)Cc1nc2c(cnn2C)c(=O)[nH]1`: the cytotoxicity at 10 µM stood at 2.2%. As for `CC(=O)N(Cc1noc(C)n1)C1CCN(Cc2ncc(C(C)C)o2)C1` (stereo not drawn), the figure is -13.2%. `Cn1cnnc1C1CCCN(C(=O)c2cc(Cl)cc(Cl)c2)C1` (stereo not drawn): the cytotoxicity at 10 µM is -9.91%. As for `Cc1cc(NC(=O)C(C)N2CCN(c3nccs3)CC2)on1` (stereo not drawn), the cytotoxicity at 10 µM is -12.6%. Regarding `Cc1cc(C)n(CC2CN(CC(=O)Nc3nncs3)CCO2)n1` (stereo not drawn), the cytotoxicity at 10 µM is -2.97%.

In the case of `Cc1cnn(C2CCCN(C(=O)c3ccc(N(C)C)nn3)C2)c1` (stereo not drawn), the cytotoxicity at 10 µM was -5.36%. Turning to `COc1c(CNCc2ccc(CN(C)C)cc2)c(C(C)C)nn1C`, the cytotoxicity at 10 µM was -11.2%.

In the case of `Cc1cc(CN(C)C(=O)c2cccc(N3CCCC3=O)c2)no1`, the cytotoxicity at 10 µM amounted to 0.376%. Turning to `CN(C)c1ncccc1CNC(=O)N1CCCC1CN1CCCCC1` (stereo not drawn), the cytotoxicity at 10 µM is -0.986%. With `O=C(NC1CCN(c2snc3ccccc23)CC1)C1CCC1`, the cytotoxicity at 10 µM is 4.5%. As to `Cc1nc(C)n(C2CCCN(C(=O)c3csnn3)C2)n1` (stereo not drawn), the cytotoxicity at 10 µM is -5.48%. As for `CN1CCN(Cc2cn3c(n2)CN(C2CCOCC2)CC3)CC1`, the figure is 3.91%; as for `CN(C)C(=O)CN1CCOCC2(C1)CN(c1ncccn1)CCO2` (stereo not drawn), 1.71%. As to `CN(C)c1nc2c(c(N(C)C)n1)CCN(C(=O)CN1C[C@H]3CC[C@@H]1C3)C2`, the cytotoxicity at 10 µM was 4.45%.
